Consider 43 molecules from ChEMBL document CHEMBL1135676, “Comparative molecular field analysis of substrates for an aryl sulfotransferase based on catalytic mechanism and protein homology modeling” (J Med Chem, 2002).

Sulfotransferase 1A1, sequence (P17988 whole entry): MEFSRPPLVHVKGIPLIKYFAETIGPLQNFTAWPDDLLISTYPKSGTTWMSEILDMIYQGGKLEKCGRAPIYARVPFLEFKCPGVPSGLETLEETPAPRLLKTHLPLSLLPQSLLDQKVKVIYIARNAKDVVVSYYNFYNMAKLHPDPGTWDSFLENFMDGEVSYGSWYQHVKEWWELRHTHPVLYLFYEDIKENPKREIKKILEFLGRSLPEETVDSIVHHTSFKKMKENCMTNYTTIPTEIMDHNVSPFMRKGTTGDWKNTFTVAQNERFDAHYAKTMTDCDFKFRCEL

The data set deals with Sulfotransferase 1A1 (Rattus norvegicus, UniProt P17988). Description: Ratio of kcat/Km determined for catalytic efficiency in sulfonation against AST IV. In outline:
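Recombinant rat hepatic AST IV, expressed in E. coli and purified. Each reaction held 1.0 μg enzyme, 0.2 mM PAPS, 8.3 mM 2-mercaptoethanol, varying substrate and 0.25 M potassium phosphate at pH 7.0. Mixtures were preincubated 2 min at 37 °C, started with enzyme, run 10 min at 37 °C and stopped with methanol. Substrate-dependent PAP formation was read by HPLC and corrected with substrate-free controls. kcat is in min⁻¹ and apparent Km in M.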
As for `CCc1ccc(O)cc1`, the Ratio amounted to 1390. The result for `OCc1cccc2ccccc12` reads 29.4; that for `CCCCC[C@H](O)c1ccccc1`, 10.2. Next, `CCCCCCCc1ccc(O)cc1`: 73.4; `Oc1ccc(C23C[C@H]4C[C@@H](C2)C[C@@H](C3)C4)cc1`: 1600. Next, `CN(O)c1ccccc1`: 24.2; `OCc1ccc2ccccc2c1`: 101. Turning to `ONc1ccc(Cl)cc1`, the Ratio is given as 45.6. Next, `CCCCCCCc1ccc(CO)cc1`: 11; `CCCCCCc1ccc(CO)cc1`: 109. Next, `O=[N+]([O-])c1ccc(O)c(Cl)c1`: 190; `CCCC[C@H](O)c1ccccc1`: 103; `C[C@@H](O)c1ccccc1`: 0.4.

Regarding `CCCCc1ccc(O)cc1`, the Ratio worked out at 2230.

`CCCCCc1ccc(O)cc1`: the Ratio was found to be 784.

For `O=C(CBr)Nc1ccc(O)cc1`, the Ratio was 146. Next, `CCN(O)c1ccccc1`: 14.2; `CCCCCC[C@H](O)c1ccccc1`: 8.8; `CCCc1ccc(CO)cc1`: 151. The result for `CCCCCc1ccc(CO)cc1` reads 185. The result for `CCCCc1ccc(CO)cc1` reads 147.

As for `CN[C@H](C)[C@H](O)c1ccccc1`, the Ratio amounted to 0.1. Next, `ONc1ccccc1`: 6.3. Next, `CC[C@H](O)c1ccccc1`: 1.4; `C[C@H](O)c1ccccc1`: 4.6; `CCCc1ccc(O)cc1`: 2410. The result for `CN[C@@H](C)C(O)c1ccccc1` (stereo partly drawn) reads 0.1.

In the case of `CC(C)[C@H](O)c1ccccc1`, the Ratio was determined as 0.2. The result for `OC1CCCc2ccccc21` (stereo not drawn) reads 32.4; that for `CCCN(O)c1ccccc1`, 20.8; that for `CCC[C@H](O)c1ccccc1`, 0.8. The result for `OCc1ccoc1` reads 0.4. Next, `Oc1ccc(-c2ccccc2)cc1`: 79.1.

For the molecule `Cc1ccc(CO)cc1`, the Ratio was 28.7.

For `CCCCCCCCCc1ccc(O)cc1` [4-NONYLPHENOL], the Ratio came out at 28.3. On to `CC(=O)Nc1ccc(O)cc1` [ACETAMINOPHEN], for which the Ratio is given as 66.7. Consider `OCc1ccccc1` [BENZYL ALCOHOL], for which the Ratio stood at 20.7. The result for `Oc1ccc2ccccc2c1` [BETANAPHTHOL] reads 4790; that for `OCc1c[nH]c2ccccc12` [INDOLE-3-CARBINOL], 38.9. The result for `O=[N+]([O-])c1ccc(CO)cc1` [PARANITROBENZYL ALCOHOL] reads 3.5; that for `Oc1ccccc1` [PHENOL], 625; that for `COC(=O)[C@@H](N)Cc1ccc(O)cc1` [TYROSINE METHYL ESTER], 3.

In the case of `Cc1ccc(O)cc1` [p-CRESOL], the Ratio was found to be 1080.
